Screening data: PubChem BioAssay, several laboratories
bCat nuc transl – modulators of beta-catenin nuclear translocation, primary screen, imaging, HeLa cells, immunofluorescence, high-content; nuclear translocation activity, % at 5 µM; 0.3% of 190,000 active;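 active = nuclear translocation activity above 50% at 5 µM, with a well cell count of 50 or more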;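 also: per-cell ratio of nuclear to cytoplasmic median beta-catenin stain intensity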
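Test system: human HeLa cells, endogenous beta-catenin. Times: 24 h compound exposure, 37°C. Measured by: beta-catenin immunofluorescence imaging with DAPI.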
IEC-6 tox – cytotoxicity in IEC-6 intestinal epithelial cells, primary screen, cytotoxicity control for KLF5 inhibitor project, cell-based, luminescence; IEC-6 cytotoxicity, luminescence viability; inhibition, % at 5 µM; 0.78% of 290,000 active; in the data active = inhibition above about 22%
Ba/F3 V617F tox – reduced viability of JAK2V617F-dependent Ba/F3 cells, primary screen, JAK2V617F inhibitor project, cell-based, Ba/F3 EpoR-JAK2V617F, luminescence. ATP luminescence. inhibition, % at 5.6 µM. 1.1% of 220,000 active. AID 1446, 2008;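 active = inhibition above the campaign mean plus 3 SD over all tested compounds, cut at about 24% in these data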;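 also: cytokine-independent growth of Ba/F3 cells driven by EpoR plus mutant JAK2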
MT stabilize HCS – microtubule stabilizers in HeLa cells, primary screen, imaging, high-content imaging; HeLa tubulin immunostaining HCS, 24 h; share of cells brighter than vehicle mean+2SD; % tubulin-high responders, % at 10 µM; 0.83% of 200,000 active; AID 2205, 2009;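 active = plate Z-score above 3 for both tubulin-high and condensed-nucleus cell shares, with cell loss under 80%, at 10 µM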;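 also: anti alpha tubulin signal scored within the nucleus-defined area of each cell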
APP 5UTR inh – inhibitors of APP translation via 5'UTR reporter, primary screen, APP 5'UTR luciferase, SH-SY5Y cells; SH-SY5Y APP 5'UTR-luciferase reporter, luminescence; inhibition, % at 2 µM; 0.82% of 190,000 active; AID 1285, 2008;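 active = inhibition above a set limit, derived from the sample mean plus 3 SD, cut at about 45% in these data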
BaF3 tox – parental Ba/F3 cell viability inhibition, counter-screen for JAK2V617F inhibitor project, murine pro-B, CellTiter-Glo luminescence; CellTiter-Glo ATP luminescence; inhibition, % at 5.6 µM; 1.1% of 220,000 active; AID 1486, 2009;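 active = inhibition above a per-campaign cutoff, the mean inhibition of all tested compounds plus 3 SD, cut at about 27% in these data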
Numbers stand for hits; – = inactive; · = not tested or not shown. Hits are enriched below; roughly 2.2% of the tested compounds scored in any of these assays.

SMILES	bCat nuc transl	IEC-6 tox	Ba/F3 V617F tox	MT stabilize HCS	APP 5UTR inh	BaF3 tox
N#Cc1c(N)nc2c(c1-c1ccc3c(c1)OCO3)CCc1ccccc1-2	–	–	–	25.9	·	–
O=C(COc1ccc(Br)cc1)N1CCN(S(=O)(=O)/C=C/c2ccccc2)CC1	–	–	–	–	68.7	–
CCc1cc(=O)oc2c3c(cc(OCC(=O)NCCCOC)c12)OC(C)(C)CC3	·	–	·	·	·	·
CN1CCN(Cc2nc3ccccc3c(=O)n2Cc2nc(-c3cccc([N+](=O)[O-])c3)cs2)CC1	–	–	–	–	–	–
C#CCOc1c(/C=C\c2nc(O)c([N+](=O)[O-])c(=O)[nH]2)cc(Br)cc1OC	·	–	·	·	·	·
O=C(c1ccncc1)N(c1ccc2oc3c(c2c1)CCCC3)S(=O)(=O)c1cccc([N+](=O)[O-])c1	–	–	–	–	–	–
Cc1ccccc1-c1nc(CS(=O)CC(=O)NC2CCCCC2)c(C)o1 (centres undefined)	·	–	·	·	·	·
CCCC(=O)Nc1cc(-c2nnc(OC)c3ccccc23)ccc1N1CCCCC1	–	–	–	–	–	–
O=C(OCCN1C(=O)c2cccc3c(N4CCOCC4)ccc(c23)C1=O)c1ccccc1Cl	·	–	–	14	–	–
CCC(Cc1ccccc1)NC(=O)CCNS(=O)(=O)c1cc(Br)cnc1N (centres undefined)	·	–	·	·	·	·
COc1ccccc1N=c1oc2cc(O)ccc2cc1C(N)=O	–	–	32	–	–	34
COc1cccc(N2CCN(c3ncnc4c3[nH]c3ccc(F)cc34)CC2C)c1 (centres undefined)	–	36	63	26	–	53
O=C(CN1C(=O)CSc2ccc(S(=O)(=O)N3CCOCC3)cc21)NCc1ccc(F)cc1	·	–	·	·	·	·
O=C(COc1ccccc1Cl)N1CCCC1	–	–	–	–	–	–
O=C(OCCN1C(=O)c2cccc3c(N4CCOCC4)ccc(c23)C1=O)c1ccc(Cl)cc1Cl	80	–	–	16	94	–
Cn1ncc(Br)c1NC(=O)c1cc(Cl)cc(Cl)c1	·	–	·	·	·	·
COc1cc(C2Nc3cccc4cccc(c34)N2)cc(OC)c1OC(C)=O	–	–	–	16	–	40
NS(=O)(=O)c1ccc(N/N=C/c2cn(-c3ccccc3)nc2-c2cccs2)c([N+](=O)[O-])c1	–	–	–	–	–	–
CCOc1ccccc1N(CC(=O)NCc1ccco1)C(=O)CCC(=O)Nc1nccs1	·	–	·	·	·	·
CCCCN(C(=O)c1cc2ccccc2o1)c1c(N)n(CCC)c(=O)[nH]c1=O	–	–	–	–	–	–
O=S(=O)(c1ccc(Nc2ccc(-c3ccc4c(c3)OCCO4)nn2)cc1)N1CCCC1	·	–	–	12.1	–	–
COc1ccc(CCN2C(=O)c3[nH]nc(-c4ccccc4O)c3C2c2cccc(Cl)c2)cc1 (centres undefined)	–	–	–	20	–	–
Cc1nc(-c2cc(-c3nc(-c4ccc(C(F)(F)F)cc4)no3)no2)cs1	–	–	–	·	·	61
C=CCN(C(=O)CN1CCCCC1)c1nc(-c2ccccc2)cs1	·	–	·	·	·	·
O=C(/C=C/c1ccco1)N1CCN(c2ncccn2)CC1	·	–	–	9.8	–	–
SMILES	bCat nuc transl	IEC-6 tox	Ba/F3 V617F tox	MT stabilize HCS	APP 5UTR inh	BaF3 tox
CCCc1nc2nc(C)c(NS(=O)(=O)c3ccc([N+](=O)[O-])cc3)c(=O)n2[nH]1	·	–	·	·	·	·
COc1ccc(-c2ncncc2-c2csc(C)n2)c(O)c1	–	–	–	–	–	31.7
CCCCCc1ccc(OCCCC[n+]2ccc(C)cc2)c(CCCCC)c1	–	–	102	·	–	103
Nc1ccc2nc(NC(=O)C3CCCCC3)sc2c1	–	–	–	–	–	–
COc1ccc(C(CC(=O)O)NS(=O)(=O)c2ccc3c(c2)N(C(C)=O)CC(C)O3)cc1 (centres undefined)	·	–	·	·	·	·
CC1=NN(c2ccccc2)C(=O)/C1=C\c1cc(C)n(-c2ccccc2)c1C	–	25	–	–	–	–
CN(Cc1ccc(Br)cc1)C(=O)CCN1C(=O)c2cccc([N+](=O)[O-])c2C1=O	·	–	·	·	·	·
CCc1cc(C(=O)NCC2CCCO2)sc1C (centres undefined)	·	–	·	·	·	·
CCOC(=O)c1c(C)[nH]c2ccc(O)cc12	–	–	–	–	50.1	–
O=[N+]([O-])c1ccc(Oc2c(F)c(F)nc(N3CCCC3)c2F)cc1	–	–	–	–	83	–
O=C(CN1C(=O)CCC1=O)c1ccc(-c2ccccc2)cc1	–	–	–	–	–	–
C=CCn1c(SCc2c(C)noc2C)nc2cc(C(=O)O)ccc2c1=O	·	–	–	35	–	–
O=C1CC(=O)N(CCc2ccccc2)C(=O)N1CCc1ccccc1	–	–	–	–	–	–
COc1ccc(C(=O)Nc2c(-c3cccs3)c(=O)c3ccccc3n2C)cc1	–	–	–	·	·	–
CC(C)(C)NC(=O)CSc1nc(-c2ccccc2)c(-c2ccccc2)[nH]1	–	–	–	15.0	–	–
CCN1CCN(C(=O)CCc2ccc(S(=O)(=O)NCCc3ccccc3)cc2)CC1	–	–	–	–	56	–
CCC1CN(C(=O)NCc2ccc(C)cc2)c2cc(Cl)ccc2O1 (centres undefined)	·	–	·	·	·	·
Cc1ccc(/C=N/NC(=O)CSc2nc3ccccc3c(=O)n2-c2ccccc2C)s1	–	–	–	–	–	–
COc1ccc(-c2c(C)nn3c(N4CCC(C(=O)NCCN(C)C)CC4)cc(C)nc23)cc1OC	–	–	–	–	–	–
CC1C(=O)NN=C1C(=O)N/N=C/c1ccco1 (centres undefined)	–	–	–	–	72	–
C(=C\c1ccco1)/c1nc2ccccc2[nH]1	–	–	–	–	–	–
C=CCNc1nc(-c2ccccc2)c(C(=O)OCC)cc1C#N	–	–	–	33.2	–	–
O=C(/C=C/c1ccco1)NC(=S)Nc1ccc(N2CCOCC2)c(Cl)c1	–	–	–	48	–	–
Cc1nc2cc(-c3ccc(Cl)cc3)nn2c(C)c1CCC(=O)NC(C)c1ccc2c(c1)OCCO2 (centres undefined)	–	–	–	–	–	–
O=C(COC(=O)CCCN1C(=O)c2cccc3cccc(c23)C1=O)Nc1cccc(Br)c1	·	–	–	13	–	–
SMILES	bCat nuc transl	IEC-6 tox	Ba/F3 V617F tox	MT stabilize HCS	APP 5UTR inh	BaF3 tox
COc1cccc(/C=N/NC(=O)c2cc3cc([N+](=O)[O-])ccc3s2)c1O	–	–	–	–	51	–
COc1cccc(C2CC(c3cccs3)=NN2C(=O)CSc2nc3c(cnn3-c3ccc(F)cc3)c(=O)[nH]2)c1OC (centres undefined)	–	–	–	–	55	–
OC(CNCC(c1ccc(Cl)cc1Cl)c1c[nH]c2ccccc12)c1ccccc1 (centres undefined)	–	–	–	11	–	–
COc1ccc(S(=O)(=O)N2c3ccccc3OCC2c2ccccc2)cc1 (centres undefined)	–	–	–	23.3	·	–
O=S1(=O)N=C(N2CCN(Cc3ccccc3)CC2)c2ccccc21	–	–	–	–	–	60
CCCN(CCC)C(=O)C1CCN(c2cc(C)nc3c(-c4ccc(OC)c(OC)c4)c(C)nn23)CC1	–	–	–	–	–	40
O=C(N/N=C/c1cc(Br)ccc1O)C(=O)Nc1ccccc1OC(F)(F)C(F)F	–	–	–	–	–	–
CS(=O)(=O)CCC(C(=O)O)N1C(=O)c2ccc(Oc3ccc(Cl)cc3)cc2C1=O (centres undefined)	·	–	·	·	·	·
COc1cccc2sc(NN)nc12	–	–	–	–	–	–
